Experimental findings from publication PMC7413021 (The Journal of nutritional biochemistry, 2016) are described below.

The nature of the series: Measurement of phenolics in plasma. The format is in vivo. The conditions noted are these: 2 months old male mice fed diet containing 25% dried plum for 4 weeks. In outline: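 Male C57Bl/6 mice, 2 months old, fed control AIN-93G or diet with 25% test material for 4 weeks (n=8/group). At euthanasia, blood was drawn into lithium-heparin tubes and spun at 6500 rpm for 10 min at 4°C. Plasma was acidified 4:1 with 1% ascorbic acid in saline, purged with nitrogen and stored at −80°C. Quercetin glycosides and caffeic and gallic acid derivatives were profiled by LC/TOF-MS.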
Regarding `COc1cc(CCC(=O)O)ccc1O[C@@H]1O[C@H](C(=O)O)[C@@H](O)[C@H](O)[C@H]1O` [Dihydroferulic acid 4-O-glucuronide], the “plasma concentration, CMin” value was determined as 3270 nM and the “plasma concentration, Caverage” value came to 4990 ± 440 nM.

`COc1cc(/C=C/C(=O)O)ccc1O[C@@H]1O[C@H](C(=O)O)[C@@H](O)[C@H](O)[C@H]1O` [Ferulic acid 4-O-glucuronide]: the “plasma concentration, CMin” value worked out at 1100 nM and the “plasma concentration, Caverage” value was 3060 ± 450 nM.

In the case of `COc1ccc(/C=C/C(=O)O)cc1O[C@@H]1O[C@H](C(=O)O)[C@@H](O)[C@H](O)[C@H]1O` [Isoferulic acid 3-O-glucuronide], the “plasma concentration, CMin” value was 20 nM and the “plasma concentration, Caverage” value was determined as 800 ± 210 nM.

`COc1ccc(CCC(=O)O)cc1O[C@@H]1O[C@H](C(=O)O)[C@@H](O)[C@H](O)[C@H]1O` [Dihydroisoferulic acid 3-O-glucuronide]: the “plasma concentration, CMin” value is 420 nM and the “plasma concentration, Caverage” value worked out at 1390 ± 310 nM.
